ChEMBL document CHEMBL4689842, “EUbOPEN Chemogenomics Library wave 1” (2021)
Where “and” joins values, the source holds several entries; their conditions need not be identical. Identical values can stand only once.

Test system: HEK-293T
Assay: Multiplex assay against HEK293T;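 as to Population Tubulin-Different-Phenotype (%): share of the cells with healthy nuclei that show this phenotype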
Type: toxicity, cell-based
Conditions: human
How it was run: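 Live cells were stained at seeding with Hoechst33342, BioTracker Green Microtubule Cytoskeleton Dye, MitoTracker Red and Annexin V Alexa Fluor 680, then imaged on a CQ1 microscope at 37°C and 5% CO2 after compound addition. CellPathfinder machine-learning gating split cells into Hoechst high-intensity objects or normal cells. Normal cells were split into healthy, pyknosed or fragmented nuclei, and pyknosed cells into mitotic or apoptotic. Tubulin, mitochondrial-mass and membrane-permeability phenotypes are per cents of healthy-nucleus cells.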

[1] = 12 h, 1 µM, compound concentration 1 uM, replicate 1
[2] = 12 h, 1 µM, compound concentration 1 uM, replicate 2
[3] = 12 h, 10 µM, compound concentration 10 uM, replicate 1
[4] = 12 h, 10 µM, compound concentration 10 uM, replicate 2
[5] = 24 h, 1 µM, compound concentration 1 uM, replicate 1
[6] = 24 h, 1 µM, compound concentration 1 uM, replicate 2
[7] = 24 h, 10 µM, compound concentration 10 uM, replicate 1
[8] = 24 h, 10 µM, compound concentration 10 uM, replicate 2
[9] = 48 h, 1 µM, compound concentration 1 uM, replicate 1
[10] = 48 h, 1 µM, compound concentration 1 uM, replicate 2
[11] = 48 h, 10 µM, compound concentration 10 uM, replicate 1
[12] = 48 h, 10 µM, compound concentration 10 uM, replicate 2

C=CC(=O)Nc1ccc2[nH]c(=O)n(C3CCN(Cc4ccc(-c5nc6cc[nH]c(=O)c6cc5-c5ccccc5)cc4)CC3)c2c1 [Borussertib]
Population Apoptotic (%) [1]: 18%
Population Fragmented Nuclei (%) [1]: 16%
Population Healthy Nuclei (%) [1]: 66%
Population Hoechst High Intensity Objects (%) [1]: 13%
Population Membrane Permeable-Phenotype (%) [1]: 5%
Population Mitochondria Different-Phenotype (%) [1]: 5%
Population Mitotic Cells (%) [1]: 81%
Population Normal (%) [1]: 86%
Population Pyknosed Nuclei (%) [1]: 17%
Population Tubulin-Different-Phenotype (%) [1]: 5%
Total Cell Count [1]: 656
Population Apoptotic (%) [2]: 14%
Population Fragmented Nuclei (%) [2]: 7%
Population Healthy Nuclei (%) [2]: 86%
Population Hoechst High Intensity Objects (%) [2]: 3%
Population Membrane Permeable-Phenotype (%) [2]: 3%
Population Mitochondria Different-Phenotype (%) [2]: 12%
Population Mitotic Cells (%) [2]: 85%
Population Normal (%) [2]: 96%
Population Pyknosed Nuclei (%) [2]: 5%
Population Tubulin-Different-Phenotype (%) [2]: 12%
Total Cell Count [2]: 1375
Population Apoptotic (%) [3]: 24%
Population Fragmented Nuclei (%) [3]: 17%
Population Healthy Nuclei (%) [3]: 48%
Population Hoechst High Intensity Objects (%) [3]: 13%
Population Membrane Permeable-Phenotype (%) [3]: 9%
Population Mitochondria Different-Phenotype (%) [3]: 25%
Population Mitotic Cells (%) [3]: 75%
Population Normal (%) [3]: 86%
Population Pyknosed Nuclei (%) [3]: 33%
Population Tubulin-Different-Phenotype (%) [3]: 44%
Total Cell Count [3]: 585
Population Apoptotic (%) [4]: 17%
Population Fragmented Nuclei (%) [4]: 4%
Population Healthy Nuclei (%) [4]: 84%
Population Hoechst High Intensity Objects (%) [4]: 4%
Population Membrane Permeable-Phenotype (%) [4]: 12%
Population Mitochondria Different-Phenotype (%) [4]: 43%
Population Mitotic Cells (%) [4]: 82%
Population Normal (%) [4]: 95%
Population Pyknosed Nuclei (%) [4]: 11%
Population Tubulin-Different-Phenotype (%) [4]: 82%
Total Cell Count [4]: 1080
Population Apoptotic (%) [5]: 15%
Population Fragmented Nuclei (%) [5]: 14%
Population Healthy Nuclei (%) [5]: 75%
Population Hoechst High Intensity Objects (%) [5]: 11%
Population Membrane Permeable-Phenotype (%) [5]: 8%
Population Mitochondria Different-Phenotype (%) [5]: 3%
Population Mitotic Cells (%) [5]: 84%
Population Normal (%) [5]: 88%
Population Pyknosed Nuclei (%) [5]: 9%
Population Tubulin-Different-Phenotype (%) [5]: 10%
Total Cell Count [5]: 716
Population Apoptotic (%) [6]: 11%
Population Fragmented Nuclei (%) [6]: 19%
Population Healthy Nuclei (%) [6]: 77%
Population Hoechst High Intensity Objects (%) [6]: 4%
Population Membrane Permeable-Phenotype (%) [6]: 9%
Population Mitochondria Different-Phenotype (%) [6]: 4%
Population Mitotic Cells (%) [6]: 88%
Population Normal (%) [6]: 95%
Population Pyknosed Nuclei (%) [6]: 3%
Population Tubulin-Different-Phenotype (%) [6]: 19%
Total Cell Count [6]: 2108
Population Apoptotic (%) [7]: 34%
Population Fragmented Nuclei (%) [7]: 15%
Population Healthy Nuclei (%) [7]: 60%
Population Hoechst High Intensity Objects (%) [7]: 16%
Population Membrane Permeable-Phenotype (%) [7]: 8%
Population Mitochondria Different-Phenotype (%) [7]: 33%
Population Mitotic Cells (%) [7]: 65%
Population Normal (%) [7]: 83%
Population Pyknosed Nuclei (%) [7]: 23%
Population Tubulin-Different-Phenotype (%) [7]: 68%
Total Cell Count [7]: 518
Population Apoptotic (%) [8]: 16%
Population Fragmented Nuclei (%) [8]: 8%
Population Healthy Nuclei (%) [8]: 83%
Population Hoechst High Intensity Objects (%) [8]: 9%
Population Membrane Permeable-Phenotype (%) [8]: 9%
Population Mitochondria Different-Phenotype (%) [8]: 43%
Population Mitotic Cells (%) [8]: 83%
Population Normal (%) [8]: 90%
Population Pyknosed Nuclei (%) [8]: 8%
Population Tubulin-Different-Phenotype (%) [8]: 90%
Total Cell Count [8]: 1115

CNCc1ccccc1-c1csc([C@@H](C)Nc2nc(C)nc3cc(OC)c(OC)cc23)c1 [BAY-293]
Population Apoptotic (%) [3]: 19% and 47%
Population Fragmented Nuclei (%) [3]: 20% and 21%
Population Healthy Nuclei (%) [3]: 45% and 17%
Population Hoechst High Intensity Objects (%) [3]: 16% and 22%
Population Membrane Permeable-Phenotype (%) [3]: 29% and 15%
Population Mitochondria Different-Phenotype (%) [3]: 18% and 54%
Population Mitotic Cells (%) [3]: 80% and 52%
Population Normal (%) [3]: 83% and 77%
Population Pyknosed Nuclei (%) [3]: 34% and 61%
Population Tubulin-Different-Phenotype (%) [3]: 80% and 65%
Total Cell Count [3]: 581 and 619
Population Fragmented Nuclei (%) [4]: 5% and 2%
Population Healthy Nuclei (%) [4]: 80% and 57%
Population Hoechst High Intensity Objects (%) [4]: 3% and 9%
Population Membrane Permeable-Phenotype (%) [4]: 7%
Population Mitotic Cells (%) [4]: 91% and 65%
Population Normal (%) [4]: 96% and 90%
Population Pyknosed Nuclei (%) [4]: 14% and 40%
Population Tubulin-Different-Phenotype (%) [4]: 95% and 92%
Total Cell Count [4]: 1447 and 918
Population Apoptotic (%) [7]: 55% and 23%
Population Fragmented Nuclei (%) [7]: 28% and 17%
Population Hoechst High Intensity Objects (%) [7]: 25% and 13%
Population Membrane Permeable-Phenotype (%) [7]: 17% and 36%
Population Mitochondria Different-Phenotype (%) [7]: 45% and 16%
Population Mitotic Cells (%) [7]: 44% and 76%
Population Normal (%) [7]: 74% and 86%
Population Tubulin-Different-Phenotype (%) [7]: 59% and 89%
Total Cell Count [7]: 668 and 627
Population Fragmented Nuclei (%) [8]: 5% and 15%
Population Healthy Nuclei (%) [8]: 46% and 79%
Population Mitotic Cells (%) [8]: 53% and 94%
Population Normal (%) [8]: 89% and 96%
Population Tubulin-Different-Phenotype (%) [8]: 73% and 82%
Total Cell Count [8]: 918 and 2344

Cc1ccccc1C(c1ccccc1C)N1C2CCC1CC(O)(c1ccccc1)C2 (stereo unspecified)
Population Apoptotic (%) [1]: 48%
Population Healthy Nuclei (%) [1]: 40%
Population Mitotic Cells (%) [1]: 51%
Population Normal (%) [1]: 82%
Population Pyknosed Nuclei (%) [1]: 48%
Total Cell Count [1]: 233
Population Apoptotic (%) [2]: 13%
Population Healthy Nuclei (%) [2]: 39%
Population Mitotic Cells (%) [2]: 86%
Population Normal (%) [2]: 94%
Population Pyknosed Nuclei (%) [2]: 55%
Total Cell Count [2]: 261
Population Apoptotic (%) [3]: 53%
Population Healthy Nuclei (%) [3]: 36%
Population Mitotic Cells (%) [3]: 46%
Population Normal (%) [3]: 88%
Population Pyknosed Nuclei (%) [3]: 54%
Total Cell Count [3]: 350
Population Healthy Nuclei (%) [4]: 26%
Population Mitotic Cells (%) [4]: 78%
Population Normal (%) [4]: 96%
Population Pyknosed Nuclei (%) [4]: 69%
Total Cell Count [4]: 210
Population Apoptotic (%) [5]: 43%
Population Healthy Nuclei (%) [5]: 45%
Population Mitotic Cells (%) [5]: 56%
Population Normal (%) [5]: 82%
Population Pyknosed Nuclei (%) [5]: 40%
Total Cell Count [5]: 254
Population Apoptotic (%) [6]: 13%
Population Healthy Nuclei (%) [6]: 61%
Population Mitotic Cells (%) [6]: 86%
Population Normal (%) [6]: 98%
Population Pyknosed Nuclei (%) [6]: 32%
Total Cell Count [6]: 355
Population Apoptotic (%) [7]: 49%
Population Healthy Nuclei (%) [7]: 42%
Population Mitotic Cells (%) [7]: 50%
Population Normal (%) [7]: 91%
Population Pyknosed Nuclei (%) [7]: 48%
Total Cell Count [7]: 339
Population Healthy Nuclei (%) [8]: 43%
Population Mitotic Cells (%) [8]: 68%
Population Normal (%) [8]: 95%
Population Pyknosed Nuclei (%) [8]: 53%
Total Cell Count [8]: 229
Population Healthy Nuclei (%) [9]: 49%
Population Mitotic Cells (%) [9]: 68%
Population Normal (%) [9]: 87%
Population Pyknosed Nuclei (%) [9]: 28%
Total Cell Count [9]: 301
Population Healthy Nuclei (%) [10]: 85%
Population Mitotic Cells (%) [10]: 87%
Population Normal (%) [10]: 98%
Population Pyknosed Nuclei (%) [10]: 10%
Total Cell Count [10]: 568
Population Apoptotic (%) [11]: 50%
Population Healthy Nuclei (%) [11]: 45%
Population Mitotic Cells (%) [11]: 49%
Population Normal (%) [11]: 91%
Population Pyknosed Nuclei (%) [11]: 42%
Total Cell Count [11]: 372
Population Apoptotic (%) [12]: 23%
Population Healthy Nuclei (%) [12]: 72%
Population Mitotic Cells (%) [12]: 76%
Population Normal (%) [12]: 97%
Population Pyknosed Nuclei (%) [12]: 24%
Total Cell Count [12]: 302
